Assay results: the array DNA melting data of Ke et al. (doi:10.1101/2024.01.08.574731)

Tests used:
[1] = folding enthalpy; higher = less favourable; fluorescence melt of hairpins on a sequencing array, two-state fit; details: sodium 0.088 M
Procedure, shortened: (§1)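 Folding enthalpy and melting temperature come from bootstrapped two-state fits to Cy3 fluorescence of library hairpins carrying annealed Cy3 and quencher oligos on a sequenced MiSeq flow cell. Imaging was done in 50 mM Na-HEPES pH 8.0, 25 mM NaCl, stepping by 2.5 °C up to 60 °C, and signals were normalised to pre-quench Cy3 and to control constructs. Results of four replicates were combined by inverse variance, and fitted temperatures were raised by 9.35 °C to match UV melts.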

[2] = melting temperature; fluorescence melt of hairpins on a sequencing array, two-state fit, raised by 9.35 °C to match UV melts; details: sodium 0.088 M
Procedure, shortened: as §1

| Sequence | folding enthalpy [1] | Tm [2] |
| --- | --- | --- |
| CGAATGAAAATTCG (((((....))))) | -22.5 kcal/mol | 48.1 °C |
| GCGTATCAACGC ((((....)))) | -25.6 kcal/mol | 53.9 °C |
| GGGATCCGAAAGGACCCC (((.(((....))).))) | -35.2 kcal/mol | 59.1 °C |
| GATCCGCTGCCGGATC ((((((....)))))) | -36.4 kcal/mol | 57 °C |
| GCTATCGAAAGATTAAGC ((((((....)))..))) | -17.1 kcal/mol | 34.6 °C |
| GTGCCCGAAAGGGTACAC ((((((....)))..))) | -13.9 kcal/mol | 61.6 °C |
| GACAGCGAAAGCTGCGTC ((((((....)))..))) | -10.1 kcal/mol | 48 °C |
| GATCTGTGGTCAGATC ((((((....)))))) | -38.7 kcal/mol | 49.6 °C |
| GGCTCAGGAAACCAAGCC ((((..(....)..)))) | -31.6 kcal/mol | 35.3 °C |
| GATCGAATGTTCGATC ((((((....)))))) | -42.5 kcal/mol | 52.5 °C |
| GATCGAACGCTCGATC ((((((....)))))) | -40.4 kcal/mol | 50.7 °C |
| GAAGTGGGAAACCACCTC ((.((((....)))).)) | -13.7 kcal/mol | 32.2 °C |
| GAGTTAGAAATAACTC ((((((....)))))) | -31.5 kcal/mol | 43.2 °C |
| GCAGCGCGAAAGCACAGC ((.(.((....)).).)) | -19.9 kcal/mol | 43.8 °C |
| GCAGCGCGAAAGCGTCGC ((..(((....)))..)) | -17.5 kcal/mol | 57.1 °C |
| CGCGGAAAGGTCCGCG ((((((....)))))) | -45.8 kcal/mol | 61.9 °C |
| GCGAACGCGAAAGCGCGC (((..(((....)))))) | -14.7 kcal/mol | 60.1 °C |
| GCAAGGCGAAAGCCTCGC ((.((((....)))).)) | -18.4 kcal/mol | 59.3 °C |
| GGTGCCGGAAACGGTACC (((.(((....))).))) | -35.8 kcal/mol | 64.1 °C |
| GTGTCCCGAAAGGGCAC (((.(((....)))))) | -26.1 kcal/mol | 65.2 °C |
| GCTAAGCGAAAGCTCAGC (((.(((....))).))) | -31.6 kcal/mol | 48 °C |
| GCGCCGCGAAAGCCGTGC ((.(.((....)).).)) | -20.5 kcal/mol | 52.1 °C |
| GAGGACGAAAGTCCCTC ((((((....))).))) | -11.3 kcal/mol | 51.2 °C |
| GTCGGTCGAAAGACAGAC (((.(((....))).))) | -37.8 kcal/mol | 57.8 °C |

| Sequence | folding enthalpy [1] | Tm [2] |
| --- | --- | --- |
| GATCGTTAGACGATC ((((((...)))))) | -34.8 kcal/mol | 52.9 °C |
| GAACAGGGAAACCTGTTC (((((((....))))))) | -37.8 kcal/mol | 59.4 °C |
| GCTGCGCGAAAGCCTAGC (((..((....))..))) | -15.7 kcal/mol | 42.4 °C |
| GTCCATGCGAAAGCAGAC (((..(((....)))))) | -12.9 kcal/mol | 35.3 °C |
| GGGGACGAAAGTCGTCCC ((((((....)))..))) | -20.8 kcal/mol | 61.3 °C |
| GCAGTGGGAAACCGCTGC ((((.((....)).)))) | -49.4 kcal/mol | 62.1 °C |
| GGTGCGGGAAACCGCATC (.(((((....))))).) | -15.7 kcal/mol | 60.4 °C |
| GATCCAACCATGGATC ((((((....)))))) | -35.5 kcal/mol | 50 °C |
| GCATGACGAAAGTCTTGC (((.(((....))).))) | -38.3 kcal/mol | 57.5 °C |
| GGAAGGCGAAAGCCGTCC (((.(((....))).))) | -15.5 kcal/mol | 58 °C |
| GATCATGATGATGATC ((((((....)))))) | -32.3 kcal/mol | 47.5 °C |
| GCGATTACGAAAGTACGC (((..(((....)))))) | -26 kcal/mol | 43.4 °C |
| GATCGTCATCACGATC ((((((....)))))) | -43.8 kcal/mol | 52.2 °C |
| CTGTAGAAATACAG (((((....))))) | -14.5 kcal/mol | 39.4 °C |
| GGGACCGGAAACGATCCC ((((.((....)).)))) | -45.8 kcal/mol | 50.8 °C |
| GTTAAAGGAAACTTTGAC ((.((((....)))).)) | -16.7 kcal/mol | 33.2 °C |
| GGCAGGGGAAACCCCACC ((..(((....)))..)) | -16.5 kcal/mol | 31.6 °C |
| GATCCATTATGGATC ((((((...)))))) | -35.9 kcal/mol | 52.7 °C |
| GATCCCGTGGGGATC ((((((...)))))) | -32.4 kcal/mol | 64.5 °C |
| GTGACGCCGAAAGGCCAC (((..(((....)))))) | -11.8 kcal/mol | 45.2 °C |
| GGACGGGGAAACCCATCC (((.(((....))).))) | -27.6 kcal/mol | 41.7 °C |
| GCTGCCACGAAAGTGAGC (((..(((....)))))) | -13.1 kcal/mol | 50.2 °C |
| GGTTCCGAAAGGATAACC ((((((....)))..))) | -20.5 kcal/mol | 43.5 °C |
| GATCACGCTTGTGATC ((((((....)))))) | -38 kcal/mol | 57.7 °C |

| Sequence | folding enthalpy [1] | Tm [2] |
| --- | --- | --- |
| GGTTCCCGAAAGGGTACC (((.(((....))).))) | -33.6 kcal/mol | 57.5 °C |
| GGCTGATCGAAAGATGCC (((..(((....)))))) | -22.6 kcal/mol | 43.9 °C |
| GGAACAGGAAACTATTCC ((((.((....)).)))) | -13.4 kcal/mol | 24.7 °C |
| GCGAACGGAAACGCTCGC ((((.((....)).)))) | -41.5 kcal/mol | 55.7 °C |
| GACCCGGGAAACCGGATC ((.((((....)))).)) | -16.3 kcal/mol | 43.2 °C |
| GCTATCCGAAAGGACAGC (((.(((....))).))) | -31.7 kcal/mol | 49 °C |
| GCACAGCGAAAGCTCGGC ((..(((....)))..)) | -15.2 kcal/mol | 38.4 °C |
| GGTCAAGGAAACTCGACC ((((.((....)).)))) | -26.6 kcal/mol | 40.8 °C |
| GCGTTTTACGC ((((...)))) | -23 kcal/mol | 60.6 °C |
| GATCGATAATTCGATC ((((((....)))))) | -39.6 kcal/mol | 51.2 °C |
| GCCGTGCGAAAGCATCGC ((..(((....)))..)) | -11.1 kcal/mol | 50.2 °C |
| GTAAGGGGAAACCTTTAC ((((.((....)).)))) | -27.1 kcal/mol | 33.9 °C |
| GTAGAGAAATCTAC (((((....))))) | -12.6 kcal/mol | 35.5 °C |
| GCATTAGGAAACCAATGC (((((.(....).))))) | -29.6 kcal/mol | 39.6 °C |
| GCCGGGGGAAACCCCAGC ((.((((....)))).)) | -21.2 kcal/mol | 50.3 °C |
| GGATAGAAATATCC (((((....))))) | -17.5 kcal/mol | 36 °C |
| GTACTGGGAAACCAGCAC ((.((((....)))).)) | -20.4 kcal/mol | 42.3 °C |
| GTCTTAGGAAACTAGGAC (((.(((....))).))) | -33.8 kcal/mol | 38.4 °C |
| GCTGGGCGAAAGCACTGC ((.(.((....)).).)) | -29.4 kcal/mol | 61.3 °C |
| GGAACCGAAAGGTGATCC ((((((....)))..))) | -14 kcal/mol | 42.8 °C |
| GGACCCCCGAAAGGGTCC (((..(((....)))))) | -34.8 kcal/mol | 62.1 °C |
| GATCTGTTCCAGATC ((((((...)))))) | -30.4 kcal/mol | 50.7 °C |
| GATCAACTGCTTGATC ((((((....)))))) | -31.5 kcal/mol | 44 °C |
| GCGGCGCGAAAGCCCGGC ((.(.((....)).).)) | -14.6 kcal/mol | 59.8 °C |

| Sequence | folding enthalpy [1] | Tm [2] |
| --- | --- | --- |
| GTAGCCGAAAGGCCTAC ((((((....))).))) | -12.5 kcal/mol | 45 °C |
| GTCACTGGAAACAGCGAC (((.(((....))).))) | -35.2 kcal/mol | 47.2 °C |
| TCTAGGAAACTAGA (((((....))))) | -10.5 kcal/mol | 29.7 °C |
| CGGAAGCGGAAACGCCCG (((..(((....)))))) | -21.3 kcal/mol | 50.5 °C |
| GATCGGCACCCGATC ((((((...)))))) | -35.9 kcal/mol | 55 °C |
| GCGTCCGAAAGGACCCGC ((((((....)))..))) | -11.4 kcal/mol | 44.4 °C |
| GGAGACGAAAGTCATTCC ((((((....)))..))) | -12 kcal/mol | 29.6 °C |
| GCTTACGAAAGTAAAAGC ((((((....)))..))) | -27.5 kcal/mol | 41.7 °C |
| CGGGCGGAAACGCTCCCG ((((((....)))..))) | -14.7 kcal/mol | 48.1 °C |
| GTACGCCGAAAGGCTTAC (((.(((....))).))) | -21.5 kcal/mol | 46.3 °C |
| GTGCACGAAAGTGATCAC ((((((....)))..))) | -12.7 kcal/mol | 37.4 °C |
| GATCCCATGTGGGATC ((((((....)))))) | -38.2 kcal/mol | 61.2 °C |
| GATGAGGGAAACCTCATC (((((((....))))))) | -39.6 kcal/mol | 58.4 °C |
| GAATAGCCGAAAGGCTTC (((..(((....)))))) | -7.5 kcal/mol | 25.5 °C |
| GATCGGGCGACCGATC ((((((....)))))) | -44.9 kcal/mol | 63.1 °C |
| CGCGGAATTATCCGCG ((((((....)))))) | -41.5 kcal/mol | 67.2 °C |
| GCACGGGGAAACCCACGC ((..(((....)))..)) | -23.9 kcal/mol | 41.5 °C |
| TTACTGAAAAGTAA (((((....))))) | -8.68 kcal/mol | 26.7 °C |
| GGGATGCGAAAGCACCCC (((.(((....))).))) | -27.7 kcal/mol | 61.4 °C |
| GTGATCCGAAAGGACAC (((.(((....)))))) | -22.5 kcal/mol | 50.7 °C |
| CGTGCGGAAACGCCACG ((((((....))).))) | -25.4 kcal/mol | 53.8 °C |
